ChEMBL document CHEMBL3232764, “Influence of the adamantyl moiety on the activity of biphenylacrylohydroxamic acid-based HDAC inhibitors” (Eur J Med Chem, 2014)
The source made the active and inactive calls. The rule behind the calls is not given here.

Key:
[1] = target: Histone deacetylase 2 (Homo sapiens, UniProt Q92769); type: cell-based, HeLa
[2] = cells; type: functional, cell-based; details: Homo sapiens, NCI-H460, 72 h
[3] = system: HCT-116; experiment: Antiproliferative activity against human HCT116 cells assessed as growth inhibition after 72 hrs; type: functional, cell-based; details: HCT-116, 72 h
In short: (§1)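 Log-phase cells seeded in duplicate in 6-well plates; drug added 24 h after seeding. Cells harvested 72 h after drug exposure and counted with a cell counter. IC50 = drug concentration giving 50% reduction in cell number versus untreated control.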

[4] = system: IGROV-1; experiment: Antiproliferative activity against human IGROV1 cells assessed as growth inhibition after 72 hrs; type: functional, cell-based; details: IGROV-1, 72 h
In short: as §1

[5] = Antiproliferative activity against p53 defective cis-platinum-resistant human IGROV1/Pt1 cells assessed as growth inhibition after 72 hrs; type: functional, cell-based; details: IGROV-1/Pt1, 72 h
In short: as §1

[6] = target: T1, Histone deacetylase 11 (Homo sapiens, UniProt Q96DB2); experiment: Inhibition of human HDAC11 using fluorogenic tetrapeptide RHKKAc as substrate
T1 sequence (Q96DB2 whole entry): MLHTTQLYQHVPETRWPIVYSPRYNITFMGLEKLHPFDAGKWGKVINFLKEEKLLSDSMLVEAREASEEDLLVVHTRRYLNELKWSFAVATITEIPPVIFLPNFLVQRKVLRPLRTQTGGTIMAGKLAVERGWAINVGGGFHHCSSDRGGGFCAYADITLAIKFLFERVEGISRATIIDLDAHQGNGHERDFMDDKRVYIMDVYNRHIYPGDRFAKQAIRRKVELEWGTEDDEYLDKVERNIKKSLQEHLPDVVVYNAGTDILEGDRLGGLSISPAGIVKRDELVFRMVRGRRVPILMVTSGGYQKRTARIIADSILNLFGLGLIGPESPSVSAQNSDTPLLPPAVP

[7] = system: IGROV-1; experiment: Induction of apoptosis in human IGROV1 cells at IC80 after 72 hrs by TUNEL and flow cytometry analysis (reference value: 4%); type: functional
[8] = target: T2, Protein deacetylase HDAC6 (Homo sapiens) (UniProt Q9UBN7); experiment: Inhibition of HDAC6 in human IGROV1 cells assessed as increase in tubulin acetylation at IC80 after 4 to 24 hrs by Western blot analysis; type: cell-based; details: IGROV-1
T2 sequence (whole entry): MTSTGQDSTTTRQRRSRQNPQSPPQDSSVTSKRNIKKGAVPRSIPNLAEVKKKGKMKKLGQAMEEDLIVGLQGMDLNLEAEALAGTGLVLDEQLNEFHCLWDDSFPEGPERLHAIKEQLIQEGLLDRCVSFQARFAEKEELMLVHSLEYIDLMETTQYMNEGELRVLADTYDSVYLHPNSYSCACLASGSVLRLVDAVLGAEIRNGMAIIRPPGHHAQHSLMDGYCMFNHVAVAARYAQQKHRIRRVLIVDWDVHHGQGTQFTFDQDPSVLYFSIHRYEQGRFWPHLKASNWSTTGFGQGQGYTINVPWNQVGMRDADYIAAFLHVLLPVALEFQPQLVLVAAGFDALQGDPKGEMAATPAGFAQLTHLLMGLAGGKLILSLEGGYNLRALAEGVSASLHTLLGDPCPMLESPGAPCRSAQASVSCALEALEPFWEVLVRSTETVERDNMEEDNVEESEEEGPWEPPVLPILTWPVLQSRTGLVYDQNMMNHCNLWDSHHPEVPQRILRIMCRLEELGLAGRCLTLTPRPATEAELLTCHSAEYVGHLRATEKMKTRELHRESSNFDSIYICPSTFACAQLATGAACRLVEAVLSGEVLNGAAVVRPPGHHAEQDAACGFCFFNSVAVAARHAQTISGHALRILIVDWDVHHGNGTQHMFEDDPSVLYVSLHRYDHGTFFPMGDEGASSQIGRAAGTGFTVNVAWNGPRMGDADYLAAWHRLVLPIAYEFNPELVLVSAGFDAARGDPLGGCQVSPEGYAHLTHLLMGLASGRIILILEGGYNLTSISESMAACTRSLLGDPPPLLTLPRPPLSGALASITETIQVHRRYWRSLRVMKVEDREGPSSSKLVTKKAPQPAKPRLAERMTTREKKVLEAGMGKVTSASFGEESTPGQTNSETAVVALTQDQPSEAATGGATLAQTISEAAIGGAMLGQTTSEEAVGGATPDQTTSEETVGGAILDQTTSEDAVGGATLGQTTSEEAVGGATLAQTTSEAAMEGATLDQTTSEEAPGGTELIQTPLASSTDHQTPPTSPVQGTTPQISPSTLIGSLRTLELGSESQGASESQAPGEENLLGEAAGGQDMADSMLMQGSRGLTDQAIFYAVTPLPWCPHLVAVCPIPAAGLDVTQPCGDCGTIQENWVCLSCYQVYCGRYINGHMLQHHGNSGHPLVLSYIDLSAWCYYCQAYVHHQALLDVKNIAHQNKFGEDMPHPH
In short: (§2)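 Cells treated with various concentrations of HDAC inhibitors, collected, lysed and analysed by Western blotting.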

[9] = system: IGROV-1; experiment: Induction of DNA damage in human IGROV1 cells assessed as p53 phosphorylation at Ser15 at 1 to 2 uM after 4 to 48 hrs by Western blot analysis; type: functional, cell-based
In short: as §2

[10] = system: IGROV-1; experiment: Cell cycle arrest in human IGROV1 cells assessed as accumulation at G1 phase at IC80 after 24 hrs by propidium iodide staining-based flow cytometry (reference value: 49.98%); type: functional
In short: (§3)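 Cell-cycle distribution in IGROV-1 cells read by flow cytometry of propidium iodide–stained cells.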

[11] = system: IGROV-1; experiment: Cell cycle arrest in human IGROV1 cells assessed as accumulation at S phase at IC80 after 24 hrs by propidium iodide staining-based flow cytometry (reference value: 36.81%); type: functional
In short: as §3

[12] = Cell cycle arrest in human IGROV1 cells assessed as accumulation at G2/M phase at IC80 after 24 hrs by propidium iodide staining-based flow cytometry (reference value: 13.21%); type: functional; details: IGROV-1
In short: as §3

[13] = system: HCT-116; experiment: Anticancer activity against human HCT116 cells xenografted in athymic nude Swiss mouse assessed as tumor growth inhibition at 50 mg/kg, po administered once-daily for 5 days a week for 5 weeks starting 3 days post tumor implantation; type: functional; details: read-out: TGI
In short: (§4)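 Female athymic Swiss nude mice given 10⁷ exponentially growing HCT116 cells s.c. in the right flank; tumor lines maintained by serial s.c. fragment passage. Dosing began 3 days after implantation: 50 mg/kg orally, once daily 4–5 days/week for 5 weeks (24 doses total). Compound dissolved in DMSO, diluted in PBS with 5% Cremophor to 10% DMSO final.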

[14] = system: Mus musculus; experiment: Toxicity in athymic nude Swiss mouse xenografted with human HCT116 cells at 50 mg/kg, po administered once-daily for 5 days a week for 5 weeks starting 3 days post tumor implantation; type: organism-based, HCT-116; set-up: dose 50 mg/kg, route oral; details: in vivo
In short: as §4

[15] = target: Histone deacetylase 1 (Homo sapiens, UniProt Q13547); experiment: Inhibition of human HDAC1 using fluorogenic tetrapeptide RHKKAc as substrate
Chain of Histone deacetylase 1 (Q13547 whole entry): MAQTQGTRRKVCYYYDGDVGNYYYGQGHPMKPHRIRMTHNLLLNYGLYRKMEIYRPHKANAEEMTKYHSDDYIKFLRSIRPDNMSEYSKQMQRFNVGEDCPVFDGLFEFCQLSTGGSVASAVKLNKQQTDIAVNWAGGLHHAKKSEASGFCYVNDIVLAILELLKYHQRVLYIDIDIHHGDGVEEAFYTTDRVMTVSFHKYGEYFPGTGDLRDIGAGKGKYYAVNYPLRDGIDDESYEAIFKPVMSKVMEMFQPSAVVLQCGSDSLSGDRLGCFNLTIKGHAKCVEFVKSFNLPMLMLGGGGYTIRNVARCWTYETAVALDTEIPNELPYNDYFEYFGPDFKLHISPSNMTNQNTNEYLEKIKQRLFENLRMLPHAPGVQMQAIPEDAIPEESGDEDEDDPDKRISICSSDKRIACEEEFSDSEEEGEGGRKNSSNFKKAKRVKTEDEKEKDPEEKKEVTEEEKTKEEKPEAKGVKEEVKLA

[16] = target: Histone deacetylase 3 (Homo sapiens, UniProt O15379)
Chain of Histone deacetylase 3 (O15379 whole entry): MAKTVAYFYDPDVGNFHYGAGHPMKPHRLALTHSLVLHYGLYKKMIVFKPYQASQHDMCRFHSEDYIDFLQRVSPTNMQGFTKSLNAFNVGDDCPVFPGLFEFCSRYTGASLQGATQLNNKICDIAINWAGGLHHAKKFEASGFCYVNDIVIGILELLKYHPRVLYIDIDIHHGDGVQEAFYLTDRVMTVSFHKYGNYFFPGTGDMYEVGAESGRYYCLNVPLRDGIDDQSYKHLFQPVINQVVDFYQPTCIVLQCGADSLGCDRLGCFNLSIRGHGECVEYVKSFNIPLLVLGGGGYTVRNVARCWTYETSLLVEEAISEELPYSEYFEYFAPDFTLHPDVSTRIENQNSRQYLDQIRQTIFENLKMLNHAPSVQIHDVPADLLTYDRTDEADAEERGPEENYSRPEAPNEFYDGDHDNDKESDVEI

[17] = target: Histone deacetylase 4 (Homo sapiens, UniProt P56524); experiment: Inhibition of human HDAC4 using fluorogenic tetrapeptide RHKKAc as substrate
Chain of Histone deacetylase 4 (P56524 whole entry): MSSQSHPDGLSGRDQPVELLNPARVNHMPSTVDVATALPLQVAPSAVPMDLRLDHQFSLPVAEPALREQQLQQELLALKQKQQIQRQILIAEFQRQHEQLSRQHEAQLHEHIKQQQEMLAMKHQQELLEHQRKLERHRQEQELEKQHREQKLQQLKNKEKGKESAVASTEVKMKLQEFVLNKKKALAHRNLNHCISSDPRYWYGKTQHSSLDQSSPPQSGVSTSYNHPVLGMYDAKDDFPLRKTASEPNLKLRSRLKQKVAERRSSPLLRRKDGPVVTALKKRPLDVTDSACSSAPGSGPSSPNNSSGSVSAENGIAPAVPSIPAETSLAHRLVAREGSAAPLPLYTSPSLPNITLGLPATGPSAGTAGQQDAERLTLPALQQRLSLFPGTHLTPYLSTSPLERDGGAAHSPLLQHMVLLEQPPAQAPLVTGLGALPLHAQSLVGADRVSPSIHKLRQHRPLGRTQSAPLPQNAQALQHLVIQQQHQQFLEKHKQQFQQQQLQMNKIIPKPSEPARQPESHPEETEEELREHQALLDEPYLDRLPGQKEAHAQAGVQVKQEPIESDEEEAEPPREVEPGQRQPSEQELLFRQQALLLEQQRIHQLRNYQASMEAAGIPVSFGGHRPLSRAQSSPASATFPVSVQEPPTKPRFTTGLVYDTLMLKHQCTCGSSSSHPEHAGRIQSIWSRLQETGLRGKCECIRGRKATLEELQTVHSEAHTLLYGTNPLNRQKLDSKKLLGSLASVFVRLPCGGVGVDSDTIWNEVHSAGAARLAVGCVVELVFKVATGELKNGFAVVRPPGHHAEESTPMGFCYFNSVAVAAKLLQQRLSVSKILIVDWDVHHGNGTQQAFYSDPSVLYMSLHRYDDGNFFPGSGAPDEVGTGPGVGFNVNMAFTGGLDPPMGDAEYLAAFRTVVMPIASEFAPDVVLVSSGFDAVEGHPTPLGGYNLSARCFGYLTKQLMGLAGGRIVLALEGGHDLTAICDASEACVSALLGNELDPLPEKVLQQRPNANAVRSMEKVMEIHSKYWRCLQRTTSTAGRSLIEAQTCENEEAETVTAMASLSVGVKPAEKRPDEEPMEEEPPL

[18] = target: Histone deacetylase 5 (Homo sapiens, UniProt Q9UQL6); experiment: Inhibition of human HDAC5 using fluorogenic tetrapeptide RHKKAc as substrate
Chain of Histone deacetylase 5 (Q9UQL6 whole entry): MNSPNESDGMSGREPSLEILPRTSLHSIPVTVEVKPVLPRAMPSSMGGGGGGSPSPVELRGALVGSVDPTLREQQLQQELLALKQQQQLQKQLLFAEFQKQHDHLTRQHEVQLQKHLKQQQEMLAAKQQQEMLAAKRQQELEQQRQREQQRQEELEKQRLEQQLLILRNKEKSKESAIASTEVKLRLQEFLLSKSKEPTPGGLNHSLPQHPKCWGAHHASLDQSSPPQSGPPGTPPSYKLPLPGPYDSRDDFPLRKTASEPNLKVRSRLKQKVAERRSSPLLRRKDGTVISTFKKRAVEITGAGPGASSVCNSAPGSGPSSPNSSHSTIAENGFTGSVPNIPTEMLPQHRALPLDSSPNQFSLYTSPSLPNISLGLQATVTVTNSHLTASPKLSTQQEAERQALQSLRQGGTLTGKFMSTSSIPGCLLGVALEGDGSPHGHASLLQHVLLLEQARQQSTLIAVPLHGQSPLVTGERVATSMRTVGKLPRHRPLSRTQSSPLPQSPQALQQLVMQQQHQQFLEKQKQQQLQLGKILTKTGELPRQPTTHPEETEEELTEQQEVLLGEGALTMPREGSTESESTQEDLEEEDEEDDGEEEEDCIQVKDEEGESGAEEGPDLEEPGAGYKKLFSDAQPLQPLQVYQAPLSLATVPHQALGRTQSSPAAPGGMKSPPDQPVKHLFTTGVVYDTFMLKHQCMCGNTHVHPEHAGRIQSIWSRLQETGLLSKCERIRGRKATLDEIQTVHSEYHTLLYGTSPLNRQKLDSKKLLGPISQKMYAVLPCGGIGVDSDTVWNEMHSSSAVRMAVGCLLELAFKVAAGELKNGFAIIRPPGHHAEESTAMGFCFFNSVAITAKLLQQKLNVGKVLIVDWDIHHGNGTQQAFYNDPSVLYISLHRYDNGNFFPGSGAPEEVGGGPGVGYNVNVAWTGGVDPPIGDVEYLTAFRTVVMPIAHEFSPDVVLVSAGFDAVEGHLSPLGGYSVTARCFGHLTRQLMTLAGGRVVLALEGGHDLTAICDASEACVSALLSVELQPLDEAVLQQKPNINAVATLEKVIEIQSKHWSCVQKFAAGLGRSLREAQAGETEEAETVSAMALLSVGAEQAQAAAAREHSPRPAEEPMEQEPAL

[19] = target: T3, Protein deacetylase HDAC6 (Homo sapiens, UniProt Q9UBN7); experiment: Inhibition of human HDAC6 using fluorogenic tetrapeptide RHKKAc as substrate
T3 sequence (Q9UBN7 whole entry): T2 sequence (whole entry)

[20] = target: T4, Histone deacetylase 8 (Homo sapiens, UniProt Q9BY41); experiment: Inhibition of human HDAC8 using fluorogenic tetrapeptide RHKKAc as substrate
T4 sequence (Q9BY41 whole entry): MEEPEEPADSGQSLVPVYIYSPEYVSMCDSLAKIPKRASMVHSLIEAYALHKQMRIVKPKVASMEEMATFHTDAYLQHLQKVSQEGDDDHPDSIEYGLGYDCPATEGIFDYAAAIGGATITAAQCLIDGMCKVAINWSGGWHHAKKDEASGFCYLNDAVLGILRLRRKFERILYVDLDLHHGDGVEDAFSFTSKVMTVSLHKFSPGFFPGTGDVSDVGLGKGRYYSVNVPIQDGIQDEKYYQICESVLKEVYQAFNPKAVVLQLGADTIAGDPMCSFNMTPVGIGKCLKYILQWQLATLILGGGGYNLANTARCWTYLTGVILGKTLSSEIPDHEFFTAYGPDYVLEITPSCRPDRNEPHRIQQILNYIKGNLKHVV

[21] = target: Histone deacetylase 9 (Homo sapiens, UniProt Q9UKV0); experiment: Inhibition of human HDAC9 using fluorogenic tetrapeptide RHKKAc as substrate
Chain of Histone deacetylase 9 (Q9UKV0 whole entry): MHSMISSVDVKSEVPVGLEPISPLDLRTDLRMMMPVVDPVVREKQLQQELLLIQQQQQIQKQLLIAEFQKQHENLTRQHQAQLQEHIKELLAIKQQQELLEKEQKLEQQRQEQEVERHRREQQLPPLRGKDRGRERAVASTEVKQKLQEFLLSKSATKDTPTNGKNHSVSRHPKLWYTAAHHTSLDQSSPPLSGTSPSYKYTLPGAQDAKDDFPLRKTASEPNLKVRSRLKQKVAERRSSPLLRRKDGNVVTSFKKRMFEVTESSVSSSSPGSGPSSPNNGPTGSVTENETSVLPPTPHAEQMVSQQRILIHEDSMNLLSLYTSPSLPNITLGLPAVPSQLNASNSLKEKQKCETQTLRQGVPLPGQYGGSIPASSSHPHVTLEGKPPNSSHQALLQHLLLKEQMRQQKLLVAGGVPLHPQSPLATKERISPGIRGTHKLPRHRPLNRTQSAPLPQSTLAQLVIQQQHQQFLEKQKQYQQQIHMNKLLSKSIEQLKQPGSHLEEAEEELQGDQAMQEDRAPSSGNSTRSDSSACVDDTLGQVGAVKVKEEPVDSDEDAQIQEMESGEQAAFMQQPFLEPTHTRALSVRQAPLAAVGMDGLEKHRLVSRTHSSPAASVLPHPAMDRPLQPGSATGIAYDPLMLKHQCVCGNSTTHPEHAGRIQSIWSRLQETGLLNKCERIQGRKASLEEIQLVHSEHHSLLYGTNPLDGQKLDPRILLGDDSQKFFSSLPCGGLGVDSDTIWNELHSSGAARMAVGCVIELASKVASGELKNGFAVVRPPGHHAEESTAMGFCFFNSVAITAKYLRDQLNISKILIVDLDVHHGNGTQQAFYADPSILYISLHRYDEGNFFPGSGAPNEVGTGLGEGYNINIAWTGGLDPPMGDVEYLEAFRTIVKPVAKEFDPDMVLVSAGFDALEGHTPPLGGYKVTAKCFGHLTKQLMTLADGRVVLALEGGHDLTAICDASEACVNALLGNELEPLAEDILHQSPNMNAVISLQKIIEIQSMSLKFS

[22] = target: T5, Polyamine deacetylase HDAC10 (Homo sapiens, UniProt Q969S8); experiment: Inhibition of human HDAC10 using fluorogenic tetrapeptide RHKKAc as substrate
T5 sequence (Q969S8 whole entry): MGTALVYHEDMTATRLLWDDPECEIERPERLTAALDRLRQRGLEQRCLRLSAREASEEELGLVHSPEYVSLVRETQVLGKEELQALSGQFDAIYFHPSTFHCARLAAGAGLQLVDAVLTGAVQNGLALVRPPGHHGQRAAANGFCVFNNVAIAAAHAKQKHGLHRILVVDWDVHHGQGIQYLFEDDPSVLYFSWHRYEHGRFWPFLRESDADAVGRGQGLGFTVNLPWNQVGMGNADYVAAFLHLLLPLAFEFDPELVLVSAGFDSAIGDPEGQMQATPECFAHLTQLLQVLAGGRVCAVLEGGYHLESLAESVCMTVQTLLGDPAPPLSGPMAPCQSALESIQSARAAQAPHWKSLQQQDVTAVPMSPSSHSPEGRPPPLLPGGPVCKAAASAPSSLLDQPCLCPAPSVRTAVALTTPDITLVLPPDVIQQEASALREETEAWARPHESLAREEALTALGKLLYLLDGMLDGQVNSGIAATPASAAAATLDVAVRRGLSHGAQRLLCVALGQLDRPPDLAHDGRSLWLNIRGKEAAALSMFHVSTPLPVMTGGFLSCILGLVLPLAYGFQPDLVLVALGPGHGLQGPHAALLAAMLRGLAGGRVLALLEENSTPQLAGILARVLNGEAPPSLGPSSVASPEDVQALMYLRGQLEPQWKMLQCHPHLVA

Chain of Histone deacetylase 2 (Q92769 whole entry): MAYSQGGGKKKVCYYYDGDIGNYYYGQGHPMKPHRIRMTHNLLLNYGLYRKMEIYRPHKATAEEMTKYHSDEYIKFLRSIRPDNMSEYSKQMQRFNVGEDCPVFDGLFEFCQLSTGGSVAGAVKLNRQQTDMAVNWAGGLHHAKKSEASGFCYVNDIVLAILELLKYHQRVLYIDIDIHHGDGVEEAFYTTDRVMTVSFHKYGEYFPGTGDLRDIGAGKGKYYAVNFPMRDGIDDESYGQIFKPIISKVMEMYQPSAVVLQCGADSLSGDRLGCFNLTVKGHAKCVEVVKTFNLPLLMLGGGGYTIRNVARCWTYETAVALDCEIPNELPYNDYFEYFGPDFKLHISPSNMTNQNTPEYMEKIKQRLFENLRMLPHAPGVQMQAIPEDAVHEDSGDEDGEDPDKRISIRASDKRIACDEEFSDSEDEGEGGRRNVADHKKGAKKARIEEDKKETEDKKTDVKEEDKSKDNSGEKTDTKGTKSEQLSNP

Structure (SMILES): COc1ccc(-c2ccc(/C=C/C(=O)NO)cc2)cc1C12CC3CC(CC(C3)C1)C2
- IC50 [1]: 2.3 µM
- IC50 [2]: 1.42 µM
- IC50 [3]: 1.3 µM
- IC50 [4]: 0.96 µM
- IC50 [5]: 1.8 µM
- IC50 [6]: 77 µM
- Activity [7]: 42%
- Activity [8]: inactive
- Activity [9]: Active
- Activity [10]: 78.46%
- Activity [11]: 18.14%
- Activity [12]: 3.39%
- inhibition in vivo at 50 mg/kg [13]: 60%
- Activity [14]: Non-toxic

Structure (SMILES): O=C(/C=C/c1ccc(-c2ccc(O)cc2)cc1)NO
- IC50 [15]: 5.51 µM
- IC50 [16]: 4.57 µM
- IC50 [17]: 17.1 µM
- IC50 [18]: 11.2 µM
- IC50 [19]: 0.0418 µM
- IC50 [20]: 0.162 µM
- IC50 [21]: 8.92 µM
- IC50 [22]: 11 µM
- IC50 [6]: 5.01 µM

Structure (SMILES): O=C(/C=C/c1ccc(-c2ccc(O)c(C34CC5CC(CC(C5)C3)C4)c2)c(Cl)c1)NO
- IC50 [2]: 5.4 µM
- IC50 [3]: 5.4 µM
- IC50 [4]: 1.34 µM
- IC50 [5]: 1.6 µM

Structure (SMILES): O=C(NO)c1ccc2cc(-c3ccc(O)c(C45CC6CC(CC(C6)C4)C5)c3)ccc2c1
- IC50 [2]: 1 µM
- IC50 [3]: 0.7 µM
- IC50 [4]: 0.65 µM
- IC50 [5]: 1.1 µM

Structure (SMILES): COc1ccc(-c2ccc3cc(C(=O)NO)ccc3c2)cc1C12CC3CC(CC(C3)C1)C2
- IC50 [2]: 1.3 µM
- IC50 [3]: 1.4 µM
- IC50 [4]: 1.5 µM
- IC50 [5]: 4.16 µM

Structure (SMILES): O=C(/C=C/c1ccc(-c2cc3c(c(C45CC6CC(CC(C6)C4)C5)c2)OCCO3)cc1)NO
- IC50 [2]: 1 µM
- IC50 [3]: 2.55 µM
- IC50 [4]: 1.2 µM
- IC50 [5]: 0.8 µM

Structure (SMILES): COc1ccc(-c2ccc(/C=C/C(=O)NO)cc2)cc1
- IC50 [15]: 8.55 µM
- IC50 [16]: 84.5 µM
- IC50 [17]: 99.4 µM
- IC50 [18]: 29.6 µM
- IC50 [19]: 0.0368 µM
- IC50 [20]: 0.0698 µM
- IC50 [21]: 39.3 µM
- IC50 [22]: 91 µM
- IC50 [6]: 73 µM
- Activity [7]: 90%
- Activity [10]: 42.05%
- Activity [11]: 55.84%
- Activity [12]: 2.11%

Structure (SMILES): O=C(/C=C/c1ccc(-c2cccc(C34CC5CC(CC(C5)C3)C4)c2)cc1)NO
- IC50 [1]: > 10 µM
- IC50 [2]: > 10 µM
- IC50 [3]: 10.3 µM
- IC50 [4]: 1.23 µM
- IC50 [5]: 5.7 µM

Structure (SMILES): O=C(CCCCCCC(=O)Nc1ccccc1)NO [VORINOSTAT]
- Activity [7]: 37%

Structure (SMILES): O=C(/C=C/c1ccc(-c2ccc(O)c(C34CC5CC(CC(C5)C3)C4)c2)cc1)NO
- IC50 [1]: 2.64 µM
- IC50 [2]: 0.83 µM
- IC50 [3]: 0.58 µM
- IC50 [4]: 1.1 µM
- IC50 [5]: 1.3 µM
- IC50 [15]: > 100 µM
- IC50 [16]: 55.6 µM
- IC50 [17]: 61.4 µM
- IC50 [18]: 78.4 µM
- IC50 [19]: 2.8 µM
- IC50 [20]: 6.96 µM
- IC50 [21]: 41.4 µM
- IC50 [22]: > 100 µM
- IC50 [6]: 57.2 µM

Structure (SMILES): O=C(/C=C/c1ccc(-c2ccccc2)cc1)NO
- IC50 [5]: 4.3 µM
